NPY1 pot ag: human NPY-Y1 potentiation or agonism, primary screen; P25929; NPY-Y1 expressing cells, potentiator/agonist activation; activation, % at 3.6 µM; hit rate 0.37% among 220,000; AID 1304; in the data active = activation above about 33%, passing the limit was not always enough;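 also: cells stimulated with NPY at EC10 then isoproterenol at EC100; 0% = low agonist plus stimulus and 100% = saturating agonist plus stimulus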
Target sequence (P25929 whole entry, looked up): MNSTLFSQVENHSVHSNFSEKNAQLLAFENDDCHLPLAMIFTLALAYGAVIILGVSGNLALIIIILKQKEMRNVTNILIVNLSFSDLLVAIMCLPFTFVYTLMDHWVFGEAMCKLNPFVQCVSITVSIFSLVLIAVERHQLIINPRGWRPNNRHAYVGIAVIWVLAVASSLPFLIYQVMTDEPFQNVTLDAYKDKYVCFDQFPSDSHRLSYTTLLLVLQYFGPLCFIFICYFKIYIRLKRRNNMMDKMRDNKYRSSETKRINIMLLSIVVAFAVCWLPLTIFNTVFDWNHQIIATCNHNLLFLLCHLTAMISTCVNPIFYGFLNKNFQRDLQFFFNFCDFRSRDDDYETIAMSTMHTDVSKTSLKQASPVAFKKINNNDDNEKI
Insulin prom up: MIN6 insulin promoter up-regulation; MIN6 insulin promoter-GFP reporter, high-content imaging; stronger effect = higher value; AID 1625; hit rate 0.3% among 190,000; z-score at 5 µM;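 active = z-score above 3 at 5 µM with at least 500 cells counted in the well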
NPY-Y2 PAM-ag: potentiates or activates human NPY-Y2 receptor; P49146; cells expressing NPY-Y2, potentiator/agonist read-out; activation, % at 3.6 µM; hit rate 0.45% among 220,000; AID 1359; in the data active = activation above about 27%;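 also: cells stimulated with NPY near EC25 plus isoproterenol at EC100; 0% = vehicle plus submaximal agonist and 100% = vehicle plus saturating agonist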
INS promoter inh: TRM-6 insulin promoter activity inhibition. hit rate 0.9% among 130,000. TRM-6 cells, insulin promoter-eGFP reporter, imaging; reporter expression induced with tamoxifen. AID 1273. inhibition, % at 2 µM;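 active = inhibition above the mean plus 3 SD, with well images judged a real hit on visual review, cut at about 60% in these data, passing the limit was not always enough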
NPY Y2 blocker: antagonists of human neuropeptide Y receptor Y2; P49146; NPY-Y2 expressing cells, antagonist mode; inhibition, % at 2.7 µM; hit rate 0.99% among 140,000;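 also: 0% = vehicle with agonist challenge and 100% = reference antagonist with challenge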
NPY-Y1 antag: NPY-Y1 (human) receptor antagonism | P25929 | HEK293-CNG Y1 cells, membrane potential fluorescence; NPY at EC95, then isoproterenol | inhibition, % at 3.6 µM | hit rate 1% among 200,000 | AID 1040;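 active = inhibition above the campaign mean inhibition of all tested compounds plus 3 SD, cut at about 20% in these data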;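 also: 0% = DMSO wells given NPY plus isoproterenol and 100% = isoproterenol alone without NPY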
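material = HEK293 cells with Y1 receptor plus CNG channel | also added = NPY 25 nM then isoproterenol 1 µM plus Ro 20-1724 25 µM | schedule = dye 3 h, compound 60 min room temperature, stimulation 45 min | measured by = membrane potential fluorescence | benchmarks = high control isoproterenol alone, low control NPY with isoproterenol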
NPY1 antag conf: confirmation of human neuropeptide Y receptor Y1 antagonists; shares compounds with NPY-Y1 antag; HEK293-CNG NPY-Y1, membrane potential fluorescence, cAMP; NPY challenge against isoproterenol-raised cAMP; inhibition, % at 3.6 µM; hit rate 21% among 1,200; AID 1254; in the data active = inhibition above about 20%;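 also: 0% = vehicle with agonist plus stimulus and 100% = stimulus alone without agonist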
NPY2 antag ctr: human NPY-Y2 antagonism in NPY-Y1 counter-screen. shares compounds with NPY-Y1 antag. HEK293 NPY-Y2 CNG membrane potential fluorescence; cells given NPY, then isoproterenol. inhibition, % at 3.6 µM. hit rate 28% among 1,200. AID 1255;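 also: 0% = DMSO with agonist challenge and 100% = reference antagonist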
Active calls of the source: *; . = no result given. Most compounds without a hit are left out; they make up all but 2.5% or so of the library. Rule as the data show it, unless noted: active = inhibition above about 17%; inactive = the rest.

SMILES	NPY1 pot ag	Insulin prom up	NPY-Y2 PAM-ag	INS promoter inh	NPY Y2 blocker	NPY-Y1 antag	NPY1 antag conf	NPY2 antag ctr
C/C(=N\NC(=O)c1ccccc1)c1ccc2c(c1)OCO2	4.7	0.01	-4.3	-3.6	5.6	0.2	.	.
Cc1ccccc1CC1(CO)CCCN(C(=O)c2ccccc2N(C)C)C1 (configuration not stated)	13.2	-0.09	-7.2	-92.9	.	28.1*	5.0	5.6
COc1cccc(OCC(=O)Nc2ccccc2-c2ccccc2)c1	-22.6	-0.48	-11.3	.	.	24.4*	15.5	12.5
Cc1cc(-c2ccccc2)nc(Oc2ccc(C(C)(C)C)cc2)c1S(C)(=O)=O	-37.5	1.8	-20.8	35.1	8.2	23.4*	6.5	14.2
CCn1c2ccccc2c2cc(NC(=O)c3cc(OC)cc(OC)c3)ccc21	-6.4	-1.58	3.7	-150.0	4.1	3.5	.	.
COC(=O)c1ccc(NC(=O)CN2C(=O)C3C4C=CC(C4)C3C2=O)cc1 (configuration not stated)	16.1	0.84	-3.2	.	3.6	22.6*	3.2	2.5
COC(=O)[C@@]1(Cc2ccc(F)cc2)[C@H]2c3cc(C(=O)N4CCCC4)n(Cc4ccc(C(F)(F)F)nc4)c3C[C@H]2CN1C(=O)c1ccccc1	-9.2	-0.78	-2.9	5.0	15.9	28.0*	27.7*	9.3
CCOC(=O)C1CCN(C(=O)CCS(=O)(=O)c2ccc3c(c2)CC(C)N3C(=O)CC)CC1 (configuration not stated)	-5.6	0.24	11.5	54.5	.	36.8*	3.0	2.8
Cc1ccsc1C(=O)C1CCCN(Cc2cc(F)ccc2-n2cccn2)C1 (configuration not stated)	-21.9	-0.84	-33.5	.	.	29.6*	7.5	12.5
c1csc(-c2nn3c(C4COc5ccccc5O4)nnc3s2)c1 (configuration not stated)	-25.8	-0.29	-15.1	31.2	1.6	24.3*	7.1	6.9
O=C(Nc1ncc(Cc2ccc(SC(F)F)cc2)s1)c1ccccc1	-15.2	-0.37	3.9	-5.6	8.1	20.8*	3.8	16.1
CNCC(C)COc1ccccc1OCc1ccccc1 (configuration not stated)	-13.3	-0.3	-7.4	-148.3	16.4	21.6*	12.1	11.2
COc1ccc(CC2(CO)CCN(Cc3cccc(OC)c3OC)CC2)cc1	-10.0	0.3	-12.4	.	.	7.4	.	.
COc1ccc(-c2nc(C#N)c(NCc3cccnc3)o2)cc1OC	-5.5	-1.14	0.9	11.1	0.2	8.0	.	.
CC(C)CC(c1nnnn1C1CCCCC1)N1CCN(c2ncccn2)CC1 (configuration not stated)	-16.0	.	4.6	.	2.0	5.0	.	.
N#CC1=C(Nc2ccccc2)SC=C(c2ccc(Cl)c(Cl)c2)N=C1N1CCOCC1	-26.1	0.16	-2.4	-86.7	8.8	24.7*	8.1	13.6
COc1cccc2c1nc(C)c1cc(C)oc12	-15.6	0.2	0.6	.	-1.9	-1.4	.	.
O=C(NNS(=O)(=O)c1ccc([N+](=O)[O-])cc1)c1cnn(-c2ccccc2)c1-n1cccc1	-4.9	0.15	-6.1	25.0	2.3	6.6	.	.
CCc1cccc(CC)c1NC(=O)CN1CC(C)SC1=NC1CCCCC1 (configuration not stated)	3.8	0.49	5.8	-23.7	13.3	34.2*	34.0*	17.4*
O=C(c1ccc(-c2cc3ccccc3oc2=O)cc1)N1CCN(c2ccc(Cl)cc2[N+](=O)[O-])CC1	15.3	-1.68	5.0	.	1.4	-0.8	.	.
O=C(O)CC/C(=C\c1ccc(N2CCOCC2)c([N+](=O)[O-])c1)c1nc2ccccc2s1	-54.1	0.11	-39.5	.	.	40.6*	54.4*	79.4*
O=C(N/N=C/c1cccc2nccnc12)c1ccccc1O	1.4	-0.51	8.5	.	.	.	.	.

From PubChem
